Screening data: PubChem BioAssay, several laboratories
This is a sample that favours compounds with a hit; in the whole collection about 5.7% have one here.
Mdm2-MdmX inh = inhibitors of human Mdm2/MdmX interaction. O15151+Q00987. SaOS-2 split-luciferase Mdm2/MdmX complementation, luminescence. inhibition, % at 8 µM. 330,000 tested, 3% active. AID 485346;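 active = inhibition of at least 50% at 8 µM in the primary screen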
Target sequence (O15151 whole entry, looked up): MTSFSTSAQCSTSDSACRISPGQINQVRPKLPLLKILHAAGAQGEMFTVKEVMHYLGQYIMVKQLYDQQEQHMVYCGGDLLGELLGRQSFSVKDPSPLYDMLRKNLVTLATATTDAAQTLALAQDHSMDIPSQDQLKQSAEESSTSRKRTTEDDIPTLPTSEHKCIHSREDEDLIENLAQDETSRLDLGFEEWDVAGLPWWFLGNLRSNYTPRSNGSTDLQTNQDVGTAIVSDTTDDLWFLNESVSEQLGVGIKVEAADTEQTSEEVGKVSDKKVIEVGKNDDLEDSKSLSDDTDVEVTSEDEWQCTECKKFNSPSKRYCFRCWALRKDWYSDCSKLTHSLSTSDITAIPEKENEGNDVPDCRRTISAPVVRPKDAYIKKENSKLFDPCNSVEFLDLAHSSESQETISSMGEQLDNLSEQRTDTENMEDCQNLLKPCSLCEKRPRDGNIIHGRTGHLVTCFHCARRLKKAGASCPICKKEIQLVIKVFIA
Target sequence (Q00987 whole entry, looked up): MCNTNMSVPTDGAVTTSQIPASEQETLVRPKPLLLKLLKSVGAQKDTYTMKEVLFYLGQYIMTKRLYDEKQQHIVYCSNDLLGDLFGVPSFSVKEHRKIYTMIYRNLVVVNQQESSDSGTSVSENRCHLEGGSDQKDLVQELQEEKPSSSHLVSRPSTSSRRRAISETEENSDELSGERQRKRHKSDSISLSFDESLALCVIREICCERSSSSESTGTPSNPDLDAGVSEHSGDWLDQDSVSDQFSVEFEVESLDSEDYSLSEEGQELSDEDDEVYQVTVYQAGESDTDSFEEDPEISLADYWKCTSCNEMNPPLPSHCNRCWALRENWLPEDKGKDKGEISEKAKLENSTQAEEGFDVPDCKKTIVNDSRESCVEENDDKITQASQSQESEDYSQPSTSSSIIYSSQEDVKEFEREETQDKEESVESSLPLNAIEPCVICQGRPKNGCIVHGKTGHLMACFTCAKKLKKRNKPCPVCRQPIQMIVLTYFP
SKKanGAS inh = inhibitors of SKKanGAS S. pyogenes growth in kanamycin (SK-promoter or general growth effect) | BacTiter-Glo, 6 h | inhibition, % at 7.5 µM | 300,000 tested, 1.3% active | AID 1662;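 active = mean replicate score, as percent of positive control median, at least 50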;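 note: strain carries kanamycin resistance gene driven by streptokinase promoter and grows in 40 µg/ml kanamycin; loss of luminescence reflects streptokinase promoter inhibition or plain growth inhibition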
Beta cell apopt = blocks beta cell apoptosis; AID 435005; protection from apoptosis, % (no concentration beside the values); 300,000 tested, 0.8% active; INS-1E cytokine-induced death, ATP luminescence, 48 h; percent of positive-control rescue, neutral wells zero;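 active = Every replicate reaches about 75%, or at least half do and their mean reaches it too, limit read from the data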;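 note: higher means more ATP so stronger rescue from cytokine killing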
Calb FLC = C. albicans growth modulation with fluconazole; AID 1979; growth inhibition, % (test concentration not listed); C. albicans CaCi-2 (fluconazole-resistant clinical isolate) + fluconazole, Alamar Blue growth, 48 h; 300,000 tested, 0.57% active;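 active = growth inhibition above about 58% in most replicates, limit read from the data, passing the limit was not always enough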;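 note: all wells also contain fluconazole at 8 µg/ml as a sub-toxic cotreatment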
CSC inhib = cancer stem cell inhibition. cancer stem cell-like cells viability, luminescence. inhibition, % at 7.5 µM. 300,000 tested, 1.1% active; in the data active = inhibition above about 75%; tested in HMLE shEcad cells
T cruzi repl = blocks replication of Trypanosoma cruzi; 300,000 tested, 1.4% active; T. cruzi beta-gal in NIH3T3, luminescence, 90 h; inhibition, % (test concentration not listed); AID 1885;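 active = mean inhibition across valid replicates above about 55%, limit read from the data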;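 note: signal also drops with host cell toxicity which is not excluded here; higher percent means less beta-gal luminescence so fewer parasites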
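System: NIH/3T3 fibroblasts plus reporter T. cruzi. Medium: DMEM plus 2% FBS. Probe or stimulus: 5000 reporter trypomastigotes per well. Compound: single 50 nL compound addition per well in DMSO. Incubation: co-culture of at least 90 h after 3 h attachment. Detection: GalScreen β-gal luminescence, detergent lysis, 60 min. Evaluation: parasite load inhibition, %.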
Hits are given with their value.

For CCOC(=O)c1cc2sccc2n1CC(=O)N1CCCc2ccccc21 the results were Mdm2-MdmX inh inactive, SKKanGAS inh inactive, Beta cell apopt inactive, Calb FLC inactive, CSC inhib inactive and T cruzi repl inactive.
Screening COC(C)(C)[C@@H](O)COc1c2ccoc2cc2oc(=O)ccc12 returned Mdm2-MdmX inh inactive, Beta cell apopt inactive and CSC inhib inactive.
Screening CCN(CC)c1ccc(-c2nn3c(-c4cccnc4)nnc3s2)cc1 returned SKKanGAS inh 68, Calb FLC inactive and T cruzi repl inactive.
Screening CCN(CC)CCN1c2ccccc2Sc2ccccc21 returned Mdm2-MdmX inh inactive, SKKanGAS inh inactive, Beta cell apopt inactive, Calb FLC inactive, CSC inhib inactive and T cruzi repl inactive.
Screening O=C(Nc1ccccc1)C1=C(c2ccccc2)S(=O)(=O)CCS1(=O)=O returned SKKanGAS inh inactive, Calb FLC inactive and T cruzi repl 69.
Screening N=c1n(CCN2CCCCC2)c2ccccc2n1CC(=O)c1ccc(Cl)c(Cl)c1 returned Mdm2-MdmX inh inactive, SKKanGAS inh inactive, Beta cell apopt inactive, Calb FLC inactive, CSC inhib 103 and T cruzi repl inactive.
For Cc1cccc(/C=N/NC(=O)c2ccc3c(c2)OCCO3)c1O the results were Mdm2-MdmX inh inactive, SKKanGAS inh 90.8, Beta cell apopt 94.4, Calb FLC inactive, CSC inhib inactive and T cruzi repl inactive.
For COC(=O)c1ccc(CNC(=O)CCNC(=O)c2ccco2)cc1 the results were Mdm2-MdmX inh inactive and Beta cell apopt inactive.
For C=CCNC(=S)N/N=C/c1ccc(OCc2ccccc2Cl)cc1 the results were Mdm2-MdmX inh inactive, SKKanGAS inh inactive, Beta cell apopt inactive, Calb FLC inactive and T cruzi repl 64.9.
For C[C@H]1CN([C@@H](C)CO)C(=O)c2cc(NC(=O)Nc3cccc4ccccc34)ccc2O[C@@H]1CN(C)Cc1ccc(-c2ccccc2)cc1 the results were Mdm2-MdmX inh inactive, Beta cell apopt inactive and CSC inhib inactive.
`Cc1cc(C)c2[nH]c(=O)c(CN(Cc3cccs3)C(=S)NCc3ccco3)cc2c1` gave Mdm2-MdmX inh inactive, SKKanGAS inh inactive, Beta cell apopt inactive, Calb FLC inactive, CSC inhib 88 and T cruzi repl inactive.
O=C(C(=O)N1CCN(c2ccc([N+](=O)[O-])cc2)CC1)c1cn(CC(=O)N2CCOCC2)c2ccccc12 was read as Mdm2-MdmX inh inactive, SKKanGAS inh inactive, Beta cell apopt inactive, CSC inhib inactive and T cruzi repl inactive.
Screening CN(C(=O)c1cccc(NC(=O)C2CCN(C(=O)OC(C)(C)C)CC2)c1)C1CCCCC1 returned Mdm2-MdmX inh inactive, Beta cell apopt inactive and CSC inhib inactive.
`COc1cc2c(cc1OC)C(c1ccccc1Cl)N(C)CC2` (stereo not given) gave Mdm2-MdmX inh inactive, SKKanGAS inh inactive, Beta cell apopt inactive, Calb FLC inactive, CSC inhib inactive and T cruzi repl inactive.
Cc1oc(-c2ccccc2Cl)nc1CSCC(=O)NC1CCCC1 was read as Mdm2-MdmX inh inactive, SKKanGAS inh inactive, Beta cell apopt inactive, Calb FLC inactive, CSC inhib inactive and T cruzi repl inactive.
Clc1ccc(-c2csc(Nc3cccnc3)n2)cc1 was read as Mdm2-MdmX inh inactive, SKKanGAS inh inactive, Beta cell apopt inactive, Calb FLC inactive, CSC inhib inactive and T cruzi repl 58.5.
For Cc1cc(Br)ccc1OCCCCN1CCCCC1 the results were Mdm2-MdmX inh inactive, SKKanGAS inh inactive, Beta cell apopt inactive, Calb FLC inactive, CSC inhib inactive and T cruzi repl 64.1.
`COC(=O)c1ccc(Oc2ccc3nnc(C)n3n2)cc1` gave Mdm2-MdmX inh inactive, SKKanGAS inh inactive, Beta cell apopt inactive, Calb FLC inactive, CSC inhib inactive and T cruzi repl inactive.
`Cc1nn(-c2ccccc2)nc1C(=O)c1c(C)[nH]n(-c2ccccc2)c1=O` gave Mdm2-MdmX inh inactive, SKKanGAS inh 61, Beta cell apopt inactive, Calb FLC inactive, CSC inhib inactive and T cruzi repl inactive.
For COc1ccc(C2CC(=O)N(CCCN(C)CCc3ccc(OC)c(OC)c3)C2)cc1 (stereo not given) the results were Mdm2-MdmX inh inactive, SKKanGAS inh inactive, Beta cell apopt inactive, Calb FLC inactive, CSC inhib inactive and T cruzi repl 64.1.
COc1cccc(NC(=S)NN=C2CCCCCC2)c1 was read as Mdm2-MdmX inh inactive, SKKanGAS inh 51.9, Calb FLC inactive and T cruzi repl inactive.
